Article PMC11409854 (Chemical Science, 2024)
Values after ≈ are worked out from the molar mass of the structure shown. Values joined by “and” are separate entries in the source; they are usually repeats but may differ in a detail not shown here. Equal entries are not always repeated.

Assays:
[1] = system: NDM-1 and VIM-2; details: cited from earlier work
[2] = system: VIM-1 and IMP-1; details: cited from earlier work
[3] = target: NDM-1 (Klebsiella pneumoniae, UniProt C7C422); experiment: MBL inhibition, nitrocefin absorbance assay, NDM-1; assay type: biochemical
NDM-1, sequence (C7C422 29-270, looked up): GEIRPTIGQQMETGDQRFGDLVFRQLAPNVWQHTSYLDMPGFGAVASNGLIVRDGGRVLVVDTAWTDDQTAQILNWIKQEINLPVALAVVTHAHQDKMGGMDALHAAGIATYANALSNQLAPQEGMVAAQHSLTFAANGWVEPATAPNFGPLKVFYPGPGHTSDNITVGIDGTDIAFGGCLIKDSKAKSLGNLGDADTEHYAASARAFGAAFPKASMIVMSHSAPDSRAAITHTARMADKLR
Outline: (§1)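 Absorbance inhibition assay for purified metallo-β-lactamases from a seven-enzyme panel. Nitrocefin served as substrate; enzyme hydrolysis of its β-lactam ring shifts the absorption spectrum, which is monitored by absorbance. IC50 was determined for the test compound.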

[4] = target: IMP-1 (Serratia marcescens, UniProt P52699); experiment: MBL inhibition, nitrocefin absorbance assay, IMP-1; assay type: biochemical
IMP-1, sequence (P52699 19-246, looked up, species assumed): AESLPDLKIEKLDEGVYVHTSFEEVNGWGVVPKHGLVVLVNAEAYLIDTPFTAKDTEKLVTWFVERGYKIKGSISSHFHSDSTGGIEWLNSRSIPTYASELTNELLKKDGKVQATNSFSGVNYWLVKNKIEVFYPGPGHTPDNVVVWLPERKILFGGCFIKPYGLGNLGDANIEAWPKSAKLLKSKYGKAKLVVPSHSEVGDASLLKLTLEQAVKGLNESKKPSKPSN
Outline: as §1

[5] = system: K. pneumoniae EN5136 (NDM-1, OXA-1, SHV); experiment: MIC / checkerboard assay, K. pneumoniae EN5136; assay type: cell-based; details: carbapenem alone
Outline: (§2)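 Carbapenem (meropenem or doripenem) MICs were determined in μg mL−1 against NDM-producing K. pneumoniae and E. coli isolates. Each was tested alone and in the presence of fixed test compound at 16 μg mL−1 (7 μM) or 32 μg mL−1 (14 μM). Fold change is the MIC with compound relative to carbapenem alone.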

[6] = system: K. pneumoniae BAA2146 (NDM-1); experiment: MIC / checkerboard assay, K. pneumoniae BAA2146; assay type: cell-based; details: carbapenem alone
Outline: as §2

[7] = system: K. pneumoniae R3934 (NDM-1); experiment: MIC / checkerboard assay, K. pneumoniae R3934; assay type: cell-based; details: carbapenem alone
Outline: as §2

[8] = system: E. coli EN5141 (NDM-1, OXA-1); experiment: MIC / checkerboard assay, E. coli EN5141; assay type: cell-based; details: carbapenem alone
Outline: as §2

[9] = system: clinical isolates of NDM producing K. pneumoniae and E. coli; experiment: Checkerboard assay, summary over NDM-producing isolates; assay type: cell-based; details: for fold decrease in the MIC value: with 16 μg mL^−1 VanNHdipi (7 μM); for fold reduction of the MIC value: with 32 μg mL^−1 VanNHdipi (14 μM), all strains
Outline: as §2

[10] = system: K. pneumoniae R3934; experiment: Time-kill kinetics of carbapenem combinations; assay type: cell-based; details: carbapenem alone (meropenem 8 μg mL^−1, doripenem 2 μg mL^−1)
Outline: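 K. pneumoniae R3934 (NDM-1) was exposed to meropenem (4 or 8 μg mL−1) or doripenem (0.5 or 1 μg mL−1) with the test compound at 32 μg mL−1. Controls were untreated cultures and carbapenem alone (meropenem 8, doripenem 2 μg mL−1). Viable counts (Log CFU mL−1) were taken at 2, 4, 6 and 24 h; <50 CFU mL−1 was flagged.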

[11] = system: MRSA, methicillin-resistant S. aureus (ATCC 33591); experiment: MIC determination; assay type: cell-based; details: Staphylococcus aureus, ATCC33591|MRSA
[12] = system: vancomycin-resistant strains (VRSA and VRE); experiment: MIC across the panel of vancomycin-resistant strains; assay type: cell-based, Staphylococci and Enterococci; details: Staphylococcus aureus
[13] = system: MRSA; experiment: Time-kill kinetics against exponential phase MRSA; assay type: cell-based, S. aureus; details: at MIC (vancomycin: same across concentrations)
Outline: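 Exponential-phase MRSA was exposed to the test compound or vancomycin at the MIC and higher multiples. Viable counts (Log CFU mL−1) were followed over time up to 24 h.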

[14] = system: MRSA ATCC 33591 biofilms; experiment: Activity against mature biofilms of MRSA; assay type: cell-based, S. aureus; details: 20 μM, 24 h
[15] = system: MRSA; experiment: Antagonization assay with N,N'-diacetyl-L-Lys-D-Ala-D-Ala; assay type: cell-based, S. aureus; details: Staphylococcus aureus, read-out: MIC in the presence of KAA
Outline: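 Test compound or vancomycin was pre-incubated with N,N'-diacetyl-L-Lys-D-Ala-D-Ala (KAA) before being added to the MRSA suspension for MIC determination. MIC in the presence of KAA was compared with that without KAA.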

[16] = system: B. subtilis; experiment: MIC determination against B. subtilis; assay type: cell-based; details: Bacillus subtilis
[17] = system: B. subtilis 168; experiment: Physiologically effective concentration; assay type: cell-based, Bacillus subtilis
Outline: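 B. subtilis 168 was grown to mid-log phase (OD500 0.35) and then given different concentrations of the test compound or vancomycin. The acute effect on growth was followed by optical density. The PEC is the concentration at which growth continues at a reduced rate, expressed as a multiple of the MIC.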

[18] = system: B. subtilis 168 newly synthesized cytosolic proteins; experiment: 2D gel-based proteome analysis with [35S]-methionine pulse labeling; assay type: cell-based, Bacillus subtilis; details: 10 min
Outline: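 B. subtilis 168 cultures grown to OD500 0.35 were exposed for 10 min to the test compound or vancomycin at the physiologically effective concentration. Newly synthesised cytosolic proteins were pulse-labelled with [35S]-methionine, separated by 2D gel electrophoresis and compared with untreated cells by false-colour overlay (treated red, control green). Proteins were identified by LC-MS; regulation factor is the treated/control ratio.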

[19] = system: GFP-MinD in B. subtilis 1981; experiment: GFP-MinD localization; assay type: cell-based, Bacillus subtilis; details: at PEC (vancomycin 0.4 μM, VanNHdipi 0.16 μM)
[20] = system: B. subtilis 168; experiment: Cell wall biosynthesis inhibition assay; assay type: cell-based, Bacillus subtilis; details: at PEC (vancomycin 0.4 μM, VanNHdipi 0.16 μM)
[21] = D-Ala-D-Lac versus D-Ala-D-Ala; cited from earlier work

## O=C(O)c1ncsc1NS(=O)(=O)c1cccnc1 [ANT431]
[1]
  inhibitory activity: sub-micromolar
[2]
  fold less active than against NDM-1 and VIM-2: at least 20 fold

## c1ccc(CNCc2ccccn2)nc1 [BPYA, bis(pyridin-2-ylmethyl)amine]
[3]
  IC50: 1200 nM
[4]
  IC50: > 40000 nM

## C[C@@H](O)[C@H]1C(=O)N2C(C(=O)O)=C(S[C@@H]3CN[C@H](CNS(N)(=O)=O)C3)[C@H](C)[C@H]12 [Doripenem]
[5]
  MIC of carbapenem: 8 µg/mL
[6]
  MIC of carbapenem: 16 µg/mL
[7]
  MIC of carbapenem: 16 µg/mL
[8]
  MIC of carbapenem: 8 µg/mL
[9]
  MIC: 0.06 to 4 µg/mL
  fold reduction of the MIC value: 16–32 fold
[9]; NDM producing K. pneumoniae and E. coli
  fold decrease in the MIC value: 4-16 fold
[10]
  growth inhibition: no growth inhibition

## C[C@@H](O)[C@H]1C(=O)N2C(C(=O)O)=C(S[C@@H]3CN[C@H](C(=O)N(C)C)C3)[C@H](C)[C@H]12 [Meropenem]
[5]
  MIC of carbapenem: 8 µg/mL
[6]
  MIC of carbapenem: 8 µg/mL
[7]
  MIC of carbapenem: 64 µg/mL
[8]
  MIC of carbapenem: 2 µg/mL
[9]
  MIC: 0.06 to 4 µg/mL
  fold reduction of the MIC value: 16–32 fold
[9]; NDM-1 expressing K. pneumoniae strains
  fold decrease in the MIC value: 2-8 fold
[10]
  growth inhibition: did not show any growth inhibition

## CN[C@H](CC(C)C)C(=O)N[C@H]1C(=O)N[C@@H](CC(N)=O)C(=O)N[C@H]2C(=O)N[C@H]3C(=O)N[C@H](C(=O)N[C@H](C(=O)O)c4cc(O)cc(O)c4-c4cc3ccc4O)[C@H](O)c3ccc(c(Cl)c3)Oc3cc2cc(c3O[C@@H]2O[C@H](CO)[C@@H](O)[C@H](O)[C@H]2O[C@H]2C[C@](C)(N)[C@H](O)[C@H](C)O2)Oc2ccc(cc2Cl)[C@H]1O [Vancomycin]
[11]
  MIC: 0.6 µM (≈ 0.87 µg/mL)
[12]
  MIC: > 346 µM and > 512 µg/mL
[13]
  time to complete eradication: 24 h
[14]
  reduction in cell viability within the biofilms: minimal activity
[15]
  MIC: > 30 µM
[16]
  MIC: 0.2 µM (≈ 0.29 µg/mL)
[17]; added at OD500 0.35
  PEC as multiple of MIC: 2 × MIC
[17]; added at OD500 0.35 (mid-log phase)
  physiologically effective concentration (PEC), growth retardation: 0.4 μM
[18]; at PEC (vancomycin 0.4 μM, VanNHdipi 0.16 μM)
  Regulation factor (treated/control), CysC: 2.3 ± 0.1
[18]; at PEC
  Regulation factor (treated/control), GsaB: 2.8 ± 0.4
  Regulation factor (treated/control), Hom: 5.0 ± 3.8
  Regulation factor (treated/control), LysA: 2.7 ± 0.3
  Regulation factor (treated/control), MtnE: 2.4 ± 0.3
  Regulation factor (treated/control), MurF: 4.1 ± 1.6
  Regulation factor (treated/control), NfrA: 3.3 ± 0.2
  Regulation factor (treated/control), RpsB: 2.7 ± 0.3
  Regulation factor (treated/control), SdhA: 3.3 ± 1
  Regulation factor (treated/control), ThiG: 2.5 ± 0.1
  Regulation factor (treated/control), Udk: 3.1 ± 0.5
  Regulation factor (treated/control), YceC: 3.7 ± 0.9
  Regulation factor (treated/control), YoxD: 2.9 ± 0.1
  Regulation factor (treated/control), YpuA: 4.4 ± 0.3
  Regulation factor (treated/control), YqiG: 5.2 ± 1.3
  Regulation factor (treated/control), YtrB: 4.8 ± 0.5
  Regulation factor (treated/control), YtrE.2: 18.2 ± 8.98
[19]
  MinD delocalization: did not elicit any MinD protein delocalization
[20]
  inhibition of cell wall biosynthesis (bubbles on cell surface): Bubble-like formations were observed
[21]
  fold reduction in binding affinity: 1000 fold
